Source: article PMC11389331 (BMC Biology, 2024)

What was measured:
B. dioryctriae [1] = assay: Y-tube olfactometer assay; format: in vivo, Baryscapus dioryctriae; conditions: 20 μL test chemical vs paraffin oil, chi-square test
Procedure, shortened: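 Binary Y-tube (1.1 cm diameter, 6 cm base and arms, 60° between arms) used with wasps reared at 25 ± 1 °C, 50 ± 5% RH. One arm held 20 × 50 mm filter paper loaded with 20 μL test chemical; the other held 20 μL paraffin oil. After every five wasps, the tube was cleaned with dehydrated alcohol and air-dried, and odour sides were swapped.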

B. dioryctriae [2] = conditions: cited from earlier work

| Compound | behavioral response (attraction) of B. dioryctriae adults (B. dioryctriae [1]) | effect on reproductive efficiency of B. dioryctriae (B. dioryctriae [2]) |
| --- | --- | --- |
| CC1=CCC(C(C)C)=CC1 [g-Terpinene] | significantly attract | – |
| CC1=CCC2CC1C2(C)C (stereo not drawn) [α-Pinene] | significantly attract | – |
| C=C1CC[C@H]2O[C@]2(C)CC[C@@H]2[C@@H]1CC2(C)C [Caryophyllene oxide] | does not attract | – |
| CCCCCC=C(C=O)CCCC [2-butyl-2-octenal] | – | significantly improve |
